From article PMC11492202 (RSC Advances, 2024)

Experiments:
Escherichia coli = test: Antibacterial disc diffusion assay; format: cell-based; conditions: 37 °C, 24 hours
Outline: (§1)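 Organisms grown overnight in nutrient broth, adjusted to 0.5 McFarland turbidity and spread evenly on Mueller-Hinton agar with sterile cotton brushes. Sterile 4 mm paper discs were impregnated with test compound and placed on the inoculated plates. Rifampin served as the positive control and DMSO as the negative control. Plates were incubated at 37 °C for 24 h, and inhibition zones were measured in mm.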

α-amylase = test: In vitro α-amylase inhibition assay; format: biochemical; conditions: read-out: α-Amylase inhibition IC50 ± SEM; starch substrate, pH 6.9
Bacillus subtilis = test: Antibacterial disc diffusion assay; format: cell-based; conditions: 37 °C, 24 hours
Outline: as §1

Proteinase K = Proteinase K (Parengyodontium album, UniProt P06873); test: In vitro proteinase K inhibition assay; format: biochemical, Tritirachium album Limber
Chain of Proteinase K (P06873 106-384): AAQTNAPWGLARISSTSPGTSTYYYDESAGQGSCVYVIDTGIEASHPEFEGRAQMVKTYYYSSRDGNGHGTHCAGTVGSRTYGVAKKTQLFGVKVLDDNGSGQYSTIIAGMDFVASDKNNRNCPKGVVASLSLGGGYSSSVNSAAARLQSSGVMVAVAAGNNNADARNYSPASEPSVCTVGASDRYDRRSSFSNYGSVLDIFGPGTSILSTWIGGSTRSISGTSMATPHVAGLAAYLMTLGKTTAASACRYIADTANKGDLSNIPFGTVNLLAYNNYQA

Compound	IC50 (α-amylase) [nM]	IC50 (Proteinase K) [nM]	Antibacterial zone of inhibition (Escherichia coli) [mm]	Antibacterial zone of inhibition (Bacillus subtilis) [mm]
COc1ccc(C(=O)NC(=S)Nc2nc(-c3ccccc3)cc(-c3ccc(Cl)cc3)n2)cc1OC [6b, N-((4-(4-Chlorophenyl)-6-phenylpyrimidin-2-yl)carbamothioyl)-3,4-dimethoxybenzamide]	1612 ± 4	1810 ± 86	6	9
Cc1ccc(-c2cc(-c3ccc(F)cc3)nc(NC(=S)NC(=O)c3ccccc3)n2)cc1 [6d, N-((4-(4-Fluorophenyl)-6-(p-tolyl)pyrimidin-2-yl)carbamothioyl)benzamide]	1550 ± 23	–	8	9
Cc1ccccc1C(=O)NC(=S)Nc1nc(-c2ccccc2)cc(-c2ccc(Cl)cc2)n1 [6f, N-((4-(4-Chlorophenyl)-6-phenylpyrimidin-2-yl)carbamothioyl)-2 methylbenzamide]	1664 ± 10	1790 ± 80	7	6
O=C(NC(=S)Nc1nc(-c2ccccc2)cc(-c2ccc(Cl)cc2)n1)c1cccc2ccccc12 [6h, N-((4-(4-Chlorophenyl)-6-phenylpyrimidin-2-yl)carbamothioyl)-1-naphthamide]	1601 ± 8	–	6	8
O=C(NC(=S)Nc1nc(-c2ccccc2)cc(-c2ccc(Cl)cc2)n1)C1CCCCC1 [6i, N-((4-(4-Chlorophenyl)-6-phenylpyrimidin-2-yl)carbamothioyl) cyclohexane carboxamide]	1520 ± 34	–	7	11
Cc1ccc(C(=O)NC(=S)Nc2nc(-c3ccccc3)cc(-c3ccc(Cl)cc3)n2)cc1 [6j, N-((4-(4-Chlorophenyl)-6-phenylpyrimidin-2-yl)carbamothioyl)-4-methylbenzamide]	1480 ± 51	–	6	7
CO[C@H]1/C=C/O[C@@]2(C)Oc3c(C)c(O)c4c(O)c(c(/C=N/N5CCN(C)CC5)c(O)c4c3C2=O)NC(=O)/C(C)=C\C=C\[C@H](C)[C@H](O)[C@@H](C)[C@@H](O)[C@@H](C)[C@H](OC(C)=O)[C@@H]1C [Rifampin, reference compound]	–	–	17	26

Further lines, with some results ahead:

IC50 (α-amylase) [nM]	IC50 (Proteinase K) [nM]	Compound	Antibacterial zone of inhibition (Escherichia coli) [mm]	Antibacterial zone of inhibition (Bacillus subtilis) [mm]
1676 ± 14	–	O=C(NC(=S)Nc1nc(-c2ccccc2)cc(-c2ccc(Br)cc2)n1)c1ccccc1 [6a, N-((4-(4-Bromophenyl)-6-phenylpyrimidin-2-yl)carbamothioyl) benzamide]	7	8
1550 ± 24	1830 ± 62	Cc1ccc(-c2cc(-c3ccccc3)nc(NC(=S)NC(=O)c3ccccc3)n2)cc1 [6c, N-((4-Phenyl-6-(p-tolyl)pyrimidin-2-yl)carbamothioyl)benzamide]	7	8
1662 ± 10	–	O=C(NC(=S)Nc1nc(-c2ccccc2)cc(-c2ccc(F)cc2)n1)c1ccccc1 [6e, N-((4-(4-Fluorophenyl)-6-phenylpyrimidin-2-yl)carbamothioyl)benzamide]	6	7
